From ChEMBL document CHEMBL1124849, “Synthesis, antitumor activity, and antiviral activity of 3-substituted 3-deazacytidines and 3-substituted 3-deazauridines” (J Med Chem, 1990)
In brackets after ≈: the same amount, converted by molar mass.

Key:
L1210 = experiment: In vitro inhibition of L1210 leukemia cell growth; assay type: functional; conditions: Mus musculus, read-out: ID50 (the source's name)
Enterovirus = experiment: The minimum inhibitory concentration (MIC) required to inhibit rhinovirus type 34 induced cytopathic effect (CPE) on WISH cells; assay type: functional
Method in brief: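 WISH cells grown 18–24 h to monolayers. Serial 2-fold drug dilutions applied, then 320 CCID50 of rhinovirus type 34 added; sealed plates incubated 72 h at 33 °C. Cell, virus and toxicity controls included.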

[1] = The minimum cytotoxic concentration (MCC) reducing cell viability on WISH cells; assay type: cell-based; conditions: human
Method in brief: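 Uninfected WISH cell monolayers, grown 18–24 h, were given serial 2-fold drug dilutions (cells + medium + drug) and incubated at 33 °C for 72 h. Cells were examined microscopically.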

[2] = (§1) The antiviral index is defined as MCC/MIC; assay type: functional
Mus musculus [3] = experiment: Compound (600 mg/kg) was tested against intraperitoneally implanted P388 leukemia in mice; assay type: functional
Method in brief: (§2)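 CD2F1 mice, groups of six, inoculated ip with 10⁶ P388 leukemia cells; ip treatment started 24 h after inoculation, once daily for 5 days. Read-out is %T/C = (mean survival time of treated mice in days / mean survival time of controls) × 100, with ≥120 taken as moderate activity.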

[4] = as §1; assay type: ADME; conditions: read-out: Antiviral index
Method in brief: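 Rhinovirus type 34 on WISH cell monolayers grown 18–24 h. Serial 2-fold drug dilutions were added with 320 CCID50 of virus and incubated at 33 °C for 72 h. CPE was scored microscopically on a 0–4 scale. […] AI = MCC/MIC.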

Mus musculus [5] = experiment: Compound (400 mg/kg) was tested against intraperitoneally implanted P388 leukemia in mice; assay type: functional; method in brief: as §2
Mus musculus [6] = experiment: Compound (100 mg/kg) was tested against intraperitoneally implanted P388 leukemia in mice; assay type: functional; method in brief: as §2
Mus musculus [7] = experiment: Compound (50 mg/kg) was tested against intraperitoneally implanted P388 leukemia in mice; assay type: functional; method in brief: as §2
Mus musculus [8] = species on record: Mus musculus; experiment: Mean weight change (day 5 wt minus day 1 wt) of the treated mice to the mean weight change of the control mice in grams; assay type: functional
Method in brief: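 CD2F1 mice given 10⁶ P388 cells ip, then ip treatment once daily for 5 days starting at 24 h. Toxicity is the mean weight change (day 5 minus day 1) of treated mice minus that of control mice, in grams.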

Mus musculus [9] = experiment: Compound (200 mg/kg) was tested against intraperitoneally implanted P388 leukemia in mice; assay type: functional; method in brief: as §2

Row | Compound | IC50 (L1210) [µM] | MIC (Enterovirus) [µg/mL] | MCC [1] [µg/mL] | Antiviral index [2] | other results
1 | Nc1ccn([C@@H]2O[C@H](CO)[C@@H](O)[C@H]2O)c(=O)c1 | 28.6 | 3.2 (≈ 13.2 µM) | 400 | 125 | –
2 | O=c1cc(O)ccn1[C@@H]1O[C@H](CO)[C@@H](O)[C@H]1O | – | – | 400 | – | –
3 | Nc1ccn(C2O[C@H](CO)[C@@H](O)[C@H]2O)c(=O)c1[N+](=O)[O-] (some centres not stated) | – | – | > 1000 | – | –
4 | O=c1c([N+](=O)[O-])c(O)ccn1C1O[C@H](CO)[C@@H](O)[C@H]1O (some centres not stated) | – | – | 400 | – | –
5 | O=c1c(Cl)c(O)ccn1C1O[C@H](CO)[C@@H](O)[C@H]1O (some centres not stated) | – | – | > 1000 | – | –
6 | O=c1c(Br)c(O)ccn1C1O[C@H](CO)[C@@H](O)[C@H]1O (some centres not stated) | – | – | > 1000 | – | –
7 | Nc1ccn(C2O[C@H](CO)[C@@H](O)[C@H]2O)c(=O)c1Br (some centres not stated) | > 31.1 | 173 (≈ 540 µM) | 800 | 4.6 | –
8 | Nc1c(F)cn(C2O[C@H](CO)[C@@H](O)[C@H]2O)c(=O)c1F (some centres not stated) | > 35.9 | 28.3 (≈ 102 µM) | 400 | 14.1 | –
9 | Nc1cc(=O)n(C2O[C@H](CO)[C@@H](O)[C@H]2O)cc1F (some centres not stated) | – | – | 800 | – | –
10 | Nc1ccn(C2O[C@H](CO)[C@@H](O)[C@H]2O)c(=O)c1F (some centres not stated) | 11.8 | 1.3 (≈ 5 µM) | 400 | – | T/C (Mus musculus [3]): 185; selectivity ratio [4]: 308; T/C (Mus musculus [5]): 177; T/C (Mus musculus [6]): 149; T/C (Mus musculus [7]): 133; Weight change (Mus musculus [8]): -3.4 (not active) [middle of 5 runs]; T/C (Mus musculus [9]): 158
11 | Nc1ccn(C2O[C@H](CO)[C@@H](O)[C@H]2O)c(=O)c1Cl (some centres not stated) | > 36.1 | 53.7 (≈ 194 µM) | 400 | 7.5 | –
